Activity calls are given as the source filed them. The rule behind the calls is not given here.
Key:
Adenosine receptor A2a [1] = target: Adenosine receptor A2a (Rattus norvegicus, UniProt P30543); assay: Displacement of [3H]MSX-2 from adenosine A2A receptor in rat brain striatal membranes after 30 mins by liquid scintillation counting method; assay type: cell membranes, Striatum, Membrane
Summary of the method: (§1)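 [³H]MSX-2 (1 nM) used with rat striatal or human A2A-HEK membranes, 30 min at rt. Membranes pre-incubated 10-15 min with ADA 0.12 IU/mL. DMSO 2.5 % final. GF/B filtration, then scintillation counting. Curves used 6-7 concentrations over 3 log units. At least three experiments, in duplicate (human) or triplicate (rat).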

Adenosine receptor A2a [2] = target: Adenosine receptor A2a (Homo sapiens, UniProt P29274); assay: Displacement of [3H]MSX-2 from recombinant human adenosine A2A receptor expressed in HEK cell membranes after 30 mins by liquid scintillation counting method
Summary of the method: as §1, with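 “IU/mL. Nonspecific binding defined with 10 µM CGS15943.” for “IU/mL.”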

Adenosine receptor A2b [3] = target: T1, Adenosine receptor A2b (Homo sapiens, UniProt P29275); assay: Displacement of [3H]PSB-603 from recombinant human adenosine A2B receptor expressed in CHO cell membranes after 75 mins by liquid scintillation counting method
T1 sequence (P29275 whole entry): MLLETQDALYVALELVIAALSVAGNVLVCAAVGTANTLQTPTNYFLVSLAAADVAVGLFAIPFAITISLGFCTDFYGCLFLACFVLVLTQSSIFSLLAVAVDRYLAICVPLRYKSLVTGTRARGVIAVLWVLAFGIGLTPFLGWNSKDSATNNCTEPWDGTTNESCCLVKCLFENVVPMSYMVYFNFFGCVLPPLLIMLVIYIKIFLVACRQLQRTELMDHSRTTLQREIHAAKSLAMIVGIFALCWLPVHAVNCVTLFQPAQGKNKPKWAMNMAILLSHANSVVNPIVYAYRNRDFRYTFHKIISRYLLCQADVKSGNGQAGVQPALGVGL
Summary of the method: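 [³H]PSB-603 (0.3 nM) used with CHO membranes expressing human, mouse or rat A2BAR, 75 min at rt. Membranes pre-incubated 10-15 min with ADA 0.12 IU/mL. Nonspecific binding defined with 10 µM DPCPX. DMSO 2.5 % final. Filtration on GF/B with ice-cold 50 mM Tris-HCl pH 7.4 containing 0.1 % BSA, then scintillation counting. Curves used 6-7 concentrations over 3 log units. At least three experiments.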

Adenosine receptor A2b [4] = target: T2, Adenosine receptor A2b (Rattus norvegicus, UniProt P29276); assay: Displacement of [3H]PSB-603 from recombinant rat adenosine A2B receptor expressed in CHO cell membranes after 75 mins by liquid scintillation counting method
T2 sequence (P29276 whole entry): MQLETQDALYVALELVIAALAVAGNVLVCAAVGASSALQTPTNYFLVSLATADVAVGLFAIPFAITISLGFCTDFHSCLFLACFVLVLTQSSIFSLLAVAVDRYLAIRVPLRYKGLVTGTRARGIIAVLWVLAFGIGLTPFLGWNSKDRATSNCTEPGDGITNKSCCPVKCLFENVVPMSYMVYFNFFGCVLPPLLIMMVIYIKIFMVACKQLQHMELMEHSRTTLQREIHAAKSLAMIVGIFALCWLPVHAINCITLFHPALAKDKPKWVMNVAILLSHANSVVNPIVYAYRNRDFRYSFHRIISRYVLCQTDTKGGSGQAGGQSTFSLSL
Summary of the method: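 Membranes pre-incubated 10-15 min with ADA 0.12 IU/mL. DMSO 2.5 % final. Filtration on GF/B with ice-cold 50 mM Tris-HCl pH 7.4 containing 0.1 % BSA, then scintillation counting. Curves used 6-7 concentrations over 3 log units. At least three experiments.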

Rattus norvegicus = organism: Rattus norvegicus; assay: Selectivity ratio of Ki for adenosine A2A receptor in rat brain striatal membranes to Ki for recombinant rat adenosine A2B receptor expressed in CHO cell membranes; assay type: cell-based
Homo sapiens = organism: Homo sapiens; assay: Selectivity ratio of Ki for recombinant human adenosine A3 receptor expressed in CHO cell membranes to Ki for recombinant human adenosine A2B receptor expressed in CHO cell membranes; assay type: cell-based
[5] = Selectivity ratio of Ki for recombinant human adenosine A1 receptor expressed in CHO cell membranes to Ki for recombinant mouse adenosine A2B receptor expressed in CHO cell membranes; assay type: cell-based
[6] = Selectivity ratio of Ki for recombinant human adenosine A1 receptor expressed in CHO cell membranes to Ki for recombinant rat adenosine A2B receptor expressed in CHO cell membranes; assay type: cell-based
[7] = Selectivity ratio of Ki for recombinant human adenosine A3 receptor expressed in CHO cell membranes to Ki for recombinant mouse adenosine A2B receptor expressed in CHO cell membranes; assay type: cell-based
[8] = Selectivity ratio of Ki for recombinant human adenosine A3 receptor expressed in CHO cell membranes to Ki for recombinant rat adenosine A2B receptor expressed in CHO cell membranes; assay type: cell-based
Adenosine receptor A2b [9] = target: T1, Adenosine receptor A2b; assay: Antagonist activity at recombinant human adenosine A2B receptor expressed in CHO cell membranes assessed as inhibition of NECA-induced cAMP accumulation preincubated for 1 hr followed by NECA induction measured after 5 mins in presence of [3H]cAMP and bovine cAMP-binding protein by liquid scintillation counting method; assay type: functional
Summary of the method: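 CHO cells stably expressing human A2BAR, pre-incubated with antagonist dilutions for 1 h at 37°C, then stimulated with NECA (10 µM final) for 5 min at 37°C. Reaction stopped with hot (90 °C) lysis solution (4 mM EDTA, 0.01 % Triton X100). cAMP quantified by radioactive competition with [³H]cAMP and bovine adrenal cAMP-binding protein. Response expressed as % of NECA response without antagonist. Means ± SEM, three independent experiments in duplicate.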

[10] = target: T3, Adenosine receptor A2b (Homo sapiens) (UniProt P29275); assay: Binding affinity to recombinant human adenosine A2B receptor expressed in CHO cell membranes at 100 nM after 15 mins in presence of PSB-603 by confocal microscopic method; assay type: cell-based
T3 sequence (whole entry): T1 sequence (P29275 whole entry)
Summary of the method: (§2)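 Live CHO cells stably expressing human A2BAR (or wild-type CHO as control) grown on chambered coverslips to about 80 % confluency. Incubated with fluorescent ligand (100 nM) for 15 min at 37°C, alone or after 30 min pre-incubation with PSB-603 (100 nM) or DPCPX (1 µM). Confocal laser scanning imaging with identical settings across conditions. Three similar experiments.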

[11] = target: T3, Adenosine receptor A2b (Homo sapiens); assay: Binding affinity to recombinant human adenosine A2B receptor expressed in CHO cell membranes at 100 nM after 15 mins in presence of DPCPX by confocal microscopic method; assay type: cell-based; summary of the method: as §2

Sequence of Adenosine receptor A2a (Homo sapiens, UniProt P29274) (P29274 whole entry): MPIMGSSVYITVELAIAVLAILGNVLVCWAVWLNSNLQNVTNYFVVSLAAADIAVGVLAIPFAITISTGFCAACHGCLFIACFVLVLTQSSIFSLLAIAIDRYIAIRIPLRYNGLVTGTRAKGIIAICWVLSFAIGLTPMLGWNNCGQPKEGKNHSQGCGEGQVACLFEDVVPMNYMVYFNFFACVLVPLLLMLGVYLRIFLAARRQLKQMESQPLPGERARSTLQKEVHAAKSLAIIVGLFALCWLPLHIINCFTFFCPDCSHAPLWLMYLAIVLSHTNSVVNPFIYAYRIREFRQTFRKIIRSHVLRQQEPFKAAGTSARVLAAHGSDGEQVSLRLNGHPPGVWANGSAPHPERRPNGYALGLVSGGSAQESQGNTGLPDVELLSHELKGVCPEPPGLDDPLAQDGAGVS
Sequence of Adenosine receptor A2a (Rattus norvegicus, UniProt P30543) (P30543 whole entry): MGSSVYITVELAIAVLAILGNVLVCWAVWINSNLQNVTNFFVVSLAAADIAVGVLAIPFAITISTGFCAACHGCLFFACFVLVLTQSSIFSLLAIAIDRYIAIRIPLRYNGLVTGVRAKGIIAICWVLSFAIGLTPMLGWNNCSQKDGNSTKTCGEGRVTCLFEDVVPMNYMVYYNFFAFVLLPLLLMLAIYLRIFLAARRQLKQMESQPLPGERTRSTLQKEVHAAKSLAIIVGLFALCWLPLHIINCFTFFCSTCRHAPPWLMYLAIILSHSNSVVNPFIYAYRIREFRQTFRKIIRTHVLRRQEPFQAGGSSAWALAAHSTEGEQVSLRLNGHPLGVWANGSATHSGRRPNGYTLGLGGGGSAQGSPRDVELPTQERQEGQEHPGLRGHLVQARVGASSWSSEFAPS

In the case of CCCn1c(=O)[nH]c2nc(-c3ccc(OCC(=O)NCCC4=C5C(C)=CC(C)=[N+]5[B-](F)(F)n5c(C)cc(C)c54)cc3)[nH]c2c1=O, the Ki (Adenosine receptor A2a [1]) is reported as greater than 10000 nM, the Ki (Adenosine receptor A2a [2]) is reported as greater than 10000 nM and the Ki (Adenosine receptor A2b [3]) is reported as 1.83 nM. The Ki (Adenosine receptor A2b [4]) was 0.18 nM, the Ratio Ki (Rattus norvegicus) was greater than 150 and the Ratio Ki (Homo sapiens) was greater than 1000. For the same compound, the Ratio Ki [5] was greater than 1000, the Ratio Ki [6] was greater than 1000 and the Ratio Ki [7] was greater than 1000. The Ratio Ki [8] was greater than 1000, the IC50 (Adenosine receptor A2b [9]) was 262 nM and the Activity [10] was “inactive”. For the same compound, the Activity [11] was “inactive”.

From ChEMBL document CHEMBL4184319, “Fluorescent-Labeled Selective Adenosine A2B Receptor Antagonist Enables Competition Binding Assay by Flow Cytometry” (J Med Chem, 2018)
